Assay results as given in ChEMBL document CHEMBL4219253, “Positive Modulators of the N-Methyl-d-aspartate Receptor: Structure-Activity Relationship Study of Steroidal 3-Hemiesters” (J Med Chem, 2018).
pEC50: −log10 of the molar value.

Legend:
Type in all cases: cell-based
[1] = target: Glutamate NMDA receptor; Grin1/Grin2b (Rattus norvegicus, UniProt P35439+Q00960); test: Positive allosteric modulation of recombinant rat GluN1alpha/GluN2B receptor expressed in HEK293 cells assessed as potentiation of glutamate-induced current response at holding potential -60mV by whole cell voltage clamp method
In short: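 HEK293 cells transfected with GluN1-1a, GluN2A, 2B, 2C or 2D and GFP cDNA. Whole-cell voltage clamp at -60 mV, 21–25 °C, series resistance <10 MΩ compensated 80–90%. Compound co-applied with 1 µM glutamate by fast multibarrel perfusion. DMSO 1% in all solutions. At least four cells per point.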

[2] = target: T1, Glutamate NMDA receptor; Grin1/Grin2b (Rattus norvegicus) (UniProt P35439+Q00960); test: Positive allosteric modulation of recombinant rat GluN1alpha/GluN2B receptor expressed in HEK293 cells assessed as potentiation of glutamate-induced current response at 1 to 100 uM at holding potential -60mV by whole cell voltage clamp method relative to control
In short: (§1)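 HEK293 cells transfected with GluN1-1a, the GluN2 subunit and GFP. Whole-cell voltage clamp at -60 mV, series resistance <10 MΩ, 80-90% compensation, room temperature (21–25 °C). Compound is co-applied with 1 µM glutamate by multibarrel fast perfusion (exchange ~10 ms). DMSO is held at 1% in all test and control solutions. Readout is % potentiation of the glutamate-evoked current.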

[3] = target: T1, Glutamate NMDA receptor; Grin1/Grin2b (Rattus norvegicus); test: Positive allosteric modulation of recombinant rat GluN1alpha/GluN2B receptor expressed in HEK293 cells assessed as potentiation of glutamate-induced current response at 1 to 300 uM at holding potential -60mV by whole cell voltage clamp method relative to control
[4] = target: T1, Glutamate NMDA receptor; Grin1/Grin2b (Rattus norvegicus); test: Positive allosteric modulation of recombinant rat GluN1alpha/GluN2B receptor expressed in HEK293 cells assessed as potentiation of glutamate-induced current response at 0.3 to 300 uM at holding potential -60mV by whole cell voltage clamp method relative to control; in short: as §1
[5] = target: T1, Glutamate NMDA receptor; Grin1/Grin2b (Rattus norvegicus); test: Positive allosteric modulation of recombinant rat GluN1alpha/GluN2B receptor expressed in HEK293 cells assessed as potentiation of glutamate-induced current response at 100 uM at holding potential -60mV by whole cell voltage clamp method relative to control; in short: as §1

With `CC(=O)[C@H]1CC[C@H]2[C@@H]3CC=C4C[C@@H](OC(=O)CCCCCCC(=O)O)CC[C@]4(C)[C@H]3CC[C@]12C` the pEC50 [1] was 4.71 and the Emax [2] was 156%.
`C[C@]12CC[C@H](OC(=O)CCCCCCCCC(=O)O)CC1=CC[C@@H]1[C@@H]2CC[C@]2(C)C(=O)CC[C@@H]12` showed a pEC50 [1] of 4.79 and an Emax [2] of 165%.
`C[C@]12CC[C@H](OC(=O)CCCCC(=O)O)CC1=CC[C@@H]1[C@@H]2CC[C@]2(C)C(=O)CC[C@@H]12` gave a pEC50 [1] of 3.96 and an Emax [3] of 180%.
`C[C@@]12CCC[C@H]1[C@@H]1CC=C3C[C@@H](OC(=O)CC(=O)O)CC[C@]3(C)[C@H]1CC2` was tested, and the pEC50 [1] was 5.33 and the Emax [4] was 236%.
For `CC(=O)[C@H]1CC[C@H]2[C@@H]3CC=C4C[C@@H](OC(=O)C(=O)O)CC[C@]4(C)[C@H]3CC[C@]12C`, the pEC50 [1] was 4.31 and the Emax [2] was 93%.
In the case of `CC[C@H]1CC[C@H]2[C@@H]3CC=C4C[C@@H](OC(=O)CCCC(=O)O)CC[C@]4(C)[C@H]3CC[C@]12C`, the pEC50 [1] was 5.00 and the Emax [4] was 209%.
In the case of `C[C@]12CC[C@H](OC(=O)CCCCCCC(=O)O)CC1=CC[C@@H]1[C@@H]2CC[C@]2(C)C(=O)CC[C@@H]12`, the pEC50 [1] was 4.31 and the Emax [2] was 189%.
`C[C@]12CC[C@H](OC(=O)CCCCCC(=O)O)CC1=CC[C@@H]1[C@@H]2CC[C@]2(C)C(=O)CC[C@@H]12` gave a pEC50 [1] of 4.08 and an Emax [2] of 187%.
For `C[C@@]12CCC[C@H]1[C@@H]1CC=C3C[C@@H](OC(=O)CCCC(=O)O)CC[C@]3(C)[C@H]1CC2`, the pEC50 [1] was 5.28 and the Emax [4] was 348%.
In the case of `C[C@@]12CCC[C@H]1[C@@H]1CC=C3C[C@@H](OC(=O)CCCCC(=O)O)CC[C@]3(C)[C@H]1CC2`, the pEC50 [1] was 5.55 and the Emax [4] was 191%.
Molecule `CC(=O)[C@H]1CC[C@H]2[C@@H]3CC=C4C[C@@H](OC(=O)CCC(=O)O)CC[C@]4(C)[C@H]3CC[C@]12C` [PREGNENOLONE SUCCINATE] has a pEC50 [1] of 4.56, an Emax [2] of 177% and an Activity [5] of 267%.
`CC[C@H]1CC[C@H]2[C@@H]3CC=C4C[C@@H](OC(=O)CCC(=O)O)CC[C@]4(C)[C@H]3CC[C@]12C` was tested, and the pEC50 [1] was 5.00 and the Emax [4] was 133%.
`C[C@@]12CCC[C@H]1[C@@H]1CC=C3C[C@@H](OC(=O)CCC(=O)O)CC[C@]3(C)[C@H]1CC2` gave a pEC50 [1] of 5.13 and an Emax [4] of 452%.
`CC(=O)[C@H]1CC[C@H]2[C@@H]3CC=C4C[C@@H](OC(=O)CCCC(=O)O)CC[C@]4(C)[C@H]3CC[C@]12C` showed a pEC50 [1] of 4.72, an Emax [2] of 183% and an Activity [5] of 460%.
Work on `C[C@@]12CCC[C@H]1[C@@H]1CC=C3C[C@@H](OC(=O)CCCCCC(=O)O)CC[C@]3(C)[C@H]1CC2` yielded a pEC50 [1] of 5.74 and an Emax [4] of 109%.
`CC[C@H]1CC[C@H]2[C@@H]3CC=C4C[C@@H](OC(=O)CC(=O)O)CC[C@]4(C)[C@H]3CC[C@]12C` showed a pEC50 [1] of 4.97 and an Emax [4] of 71%.
`CC(=O)[C@H]1CC[C@H]2[C@@H]3CC=C4C[C@@H](OC(=O)CCCCCC(=O)O)CC[C@]4(C)[C@H]3CC[C@]12C` showed a pEC50 [1] of 4.74, an Emax [2] of 191% and an Activity [5] of 458%.
`CC[C@H]1CC[C@H]2[C@@H]3CC=C4C[C@@H](OC(=O)CCCCCC(=O)O)CC[C@]4(C)[C@H]3CC[C@]12C` was tested, and the pEC50 [1] was 4.58 and the Emax [4] was 48%.
For `C[C@]12CC[C@H](OC(=O)CCCC(=O)O)CC1=CC[C@@H]1[C@@H]2CC[C@]2(C)C(=O)CC[C@@H]12`, the pEC50 [1] was 3.82 and the Emax [3] was 154%.
For `CC[C@H]1CC[C@H]2[C@@H]3CC=C4C[C@@H](OC(=O)CCCCC(=O)O)CC[C@]4(C)[C@H]3CC[C@]12C`, the pEC50 [1] was 4.76 and the Emax [4] was 60%.
For `CC(=O)[C@H]1CC[C@H]2[C@@H]3CC=C4C[C@@H](OC(=O)CC(=O)O)CC[C@]4(C)[C@H]3CC[C@]12C`, the pEC50 [1] was 4.40 and the Emax [2] was 108%.
With `C[C@]12CC[C@H](OC(=O)CCCCCCCC(=O)O)CC1=CC[C@@H]1[C@@H]2CC[C@]2(C)C(=O)CC[C@@H]12` the pEC50 [1] was 4.42 and the Emax [2] was 226%.
